Structures can show the parent of a compound that is named as a salt. Each block holds one compound with its values, some of them ahead of it.
Experiments:
KB = assay: Cytotoxic activity against cellular metabolic activity of Cervix KB/HeLa tumor cell line using XTT proliferation assay after incubation with the compound for 48 h; type: functional, cell-based; settings: Homo sapiens
SF-268 [1] = assay: Cytotoxic activity against cellular metabolic activity of Glioma SF-268 tumor cell line using XTT proliferation assay after incubation with the compound for 48 h; type: functional, cell-based; settings: Homo sapiens, SF-268, 48 h
NCI-H460 [2] = assay: Tested for induction of cellular death in Human lung H-460 tumor cell line in Propidium Iodide Monolayer Assay; type: functional, cell-based
Outline: (§1)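 Propidium iodide monolayer assay: cells seeded at 1 × 10^5 or 5 × 10^4 cells/mL, 24 h recovery, drug in triplicate for 3–6 days by doubling time; PI 25 μg/mL added, fluorescence (ex 530/em 620 nm) read before and after freezing at −18 °C for 24 h; viable cells from the difference; % T/C versus concentration.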

MAXF401 cell line = assay: Tested for induction of cellular death in Human breast 401NL tumor cell line in Propidium Iodide Monolayer Assay; type: functional, cell-based; outline: as §1
MCF7 = assay: Tested for induction of cellular death in Human breast MCF-7 tumor cell line in Propidium Iodide Monolayer Assay; type: functional, cell-based; outline: as §1
LXFL 529 = assay: Tested for induction of cellular death in Human lung LXF 529L tumor cell line in Propidium Iodide Monolayer Assay; type: functional, cell-based; outline: as §1
[3] = tested on: Lung LXF 629L tumor cell line; assay: Tested for induction of cellular death in Human lung LXF 629L tumor cell line in Propidium Iodide Monolayer Assay; type: functional, cell-based; outline: as §1
SF-268 [4] = assay: Tested for induction of cellular death in Human ZNS SF-268 tumor cell line in Propidium Iodide Monolayer Assay; type: functional, cell-based; outline: as §1
RKO [5] = assay: Cytotoxic activity against human colon adenocarcinoma RKO cells with ectopic inducible expression of cyclin-dependent kinase inhibitor p27kip1; type: functional, cell-based
RKO [6] = assay: Cytotoxic activity against human colon adenocarcinoma RKO cells without ectopic inducible expression of cyclin-dependent kinase inhibitor p27kip1; type: functional, cell-based
RXF 944 = assay: Tested for induction of cellular death in Human renal RXF 944L tumor cell line in Propidium Iodide Monolayer Assay; type: functional, cell-based; outline: as §1
LT12 tumor cell line [7] = assay: Antiproliferative activity against LT12 phenotype LT12 MDR tumor cell line; type: functional, cell-based; settings: Rattus norvegicus
K562 = assay: In vitro inhibitory concentration against human chronic myelogenous leukemia K562 cell growth; type: functional, cell-based
L1210 [8] = assay: Antiproliferative activity against L1210 phenotype L1210 VCR tumor cell line; type: functional, cell-based; settings: Mus musculus
L1210 [9] = assay: Antiproliferative activity against L1210 tumor cell line; type: functional, cell-based; settings: Mus musculus
SK-OV-3 = assay: Cytotoxic activity against cellular metabolic activity of Ovary SKOV3 tumor cell line using XTT proliferation assay after incubation with the compound for 48 h; type: functional, cell-based; settings: Homo sapiens, SK-OV-3, 48 h
P388/ADR = assay: Antiproliferative activity against P388 phenotype P388 ADR tumor cell line; type: functional, cell-based; settings: Mus musculus
Sus scrofa [10] = species: Sus scrofa; assay: Concentration required to inhibit Microtubule assembly compared to colchicine using EM studies; type: functional
Tubulin [11] = biological target: T1, Tubulin (Sus scrofa, UniProt P02554+P02550); assay: In vitro inhibition of maximum porcine tubulin assembly rate after 20 min at 37 degrees C; type: functional
Sus scrofa [12] = species: Sus scrofa; assay: In vitro inhibitory concentration against tubulin assembly; type: functional
Tubulin [13] = biological target: T1, Tubulin; assay: In vitro inhibitory concentration required to displace [3H]colchicine from its binding site on Tubulin; type: protein assay
Outline: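 Streptavidin-coated yttrium SPA beads were then added and bound radioactivity measured by scintillation counting. IC50 was derived by nonlinear regression.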

NCI-H460 [14] = assay: Cytotoxic activity against cellular metabolic activity of Lung NCI-H460 tumor cell line using XTT proliferation assay after incubation with the compound for 48 h; type: functional, cell-based; settings: Homo sapiens, NCI-H460, 48 h
Outline: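 NCI-H460 human lung tumor cells seeded at 1 × 10^3 cells/well in microtiter plates and exposed to a range of compound concentrations for 48 h. Proliferation read as cellular metabolic activity by XTT. At least two replicates (n = 2); IC50 obtained from dose–response curves by nonlinear regression.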

LT12 tumor cell line [15] = assay: Antiproliferative activity against LT12 tumor cell line; type: functional, cell-based; settings: Rattus norvegicus
P388 (Mus musculus) = assay: Antiproliferative activity against P388 tumor cell line
HeLa (Homo sapiens) = assay: Effective concentration required to arrest propidium iodide stained KB/HeLa cells in G2/M phase

IC50 (LT12 tumor cell line [7]): 190 nM
IC50 (K562): 20 nM
IC50 (L1210 [8]): 130 nM
IC50 (L1210 [9]): 140 nM
IC50 (P388/ADR): 260 nM
IC50 (Sus scrofa [10]): 700 nM
IC50 (Tubulin [11]): 0.67 µM
IC50 (Sus scrofa [12]): 670 nM
IC50 (Tubulin [13]): 0.37 µM
IC50 (LT12 tumor cell line [15]): 320 nM
IC50 (P388 (Mus musculus)): 160 nM
EC50 (HeLa (Homo sapiens)): 206 nM
Compound: COc1ccc(C=C2c3ccccc3C(=O)c3ccccc32)cc1O
IC50 (KB): 90 nM
IC50 (SF-268 [1]): 50 nM
IC50 (NCI-H460 [2]): < 10 nM
IC50 (MAXF401 cell line): < 10 nM
IC50 (MCF7): < 10 nM
IC50 (LXFL 529): 520 nM
IC50 [3]: < 10 nM
IC50 (SF-268 [4]): 30 nM
IC50 (RKO [5]): > 9 µM
IC50 (RKO [6]): 60 nM
IC50 (RXF 944): < 10 nM
IC50 (SK-OV-3): 50 nM
IC50 (NCI-H460 [14]): 70 nM

IC50 (K562): 2000 nM
IC50 (Tubulin [11]): 4.4 µM
Compound: O=C1c2ccccc2C(=Cc2ccccc2)c2ccccc21

IC50 (K562): 170 nM
IC50 (Tubulin [11]): 0.63 µM
IC50 (Sus scrofa [12]): < 1000 nM
Compound: COc1cc(C=C2c3ccccc3C(=O)c3ccccc32)cc(OC)c1O
IC50 (NCI-H460 [2]): 3090 nM
IC50 (MAXF401 cell line): 240 nM
IC50 (MCF7): 4130 nM
IC50 (LXFL 529): 7490 nM
IC50 [3]: 720 nM
IC50 (SF-268 [4]): 620 nM
IC50 (RXF 944): 150 nM

IC50 (K562): 1400 nM
IC50 (Tubulin [11]): 0.63 µM
IC50 (Sus scrofa [12]): < 1000 nM
Compound: COc1cc(C=C2c3ccccc3C(=O)c3ccccc32)ccc1O
IC50 (NCI-H460 [2]): 2360 nM
IC50 (MAXF401 cell line): 1510 nM
IC50 (MCF7): 2520 nM
IC50 (LXFL 529): 3230 nM
IC50 [3]: 2070 nM
IC50 (SF-268 [4]): 2970 nM
IC50 (RXF 944): 2830 nM

IC50 (K562): 700 nM
Compound: CCOC(=O)c1ccc(C=C2c3ccccc3C(=O)c3ccccc32)cc1

IC50 (K562): 25000 nM
IC50 (Tubulin [11]): 2.6 µM
Compound: COc1ccc(CC2c3ccccc3C(=O)c3ccccc32)cc1

IC50 (K562): 600 nM
IC50 (Tubulin [11]): 1.7 µM
Compound: COc1ccc(C=C2c3ccccc3C(=O)c3ccccc32)cc1OC

IC50 (K562): 62000 nM
IC50 (Tubulin [11]): > 10 µM
Compound: COc1ccc(CC2c3ccccc3C(=O)c3ccccc32)cc1OC

IC50 (Tubulin [11]): > 10 µM
Compound: COc1ccc(CC2c3ccccc3C(=O)c3ccccc32)cc1OC(=O)c1ccccc1

IC50 (K562): 800 nM
IC50 (Tubulin [11]): 0.91 µM
Compound: Cc1cc(C=C2c3ccccc3C(=O)c3ccccc32)cc(C)c1O

IC50 (K562): 600 nM
IC50 (Tubulin [11]): > 10 µM
Compound: COc1cc(C=C2c3ccccc3C(=O)c3ccccc32)cc(OC)c1

IC50 (K562): 4000 nM
IC50 (Tubulin [11]): 10 µM
Compound: COc1cc(C=C2c3ccccc3C(=O)c3ccccc32)cc(OC)c1OC

Compound: COc1cc2c(c(OC)c1OC)-c1ccc(OC)c(=O)cc1[C@@H](NC(C)=O)CC2 [COLCHICINE]
IC50 (KB): 30 nM
IC50 (SF-268 [1]): 50 nM
IC50 (RKO [5]): > 10 µM
IC50 (RKO [6]): 20 nM
IC50 (K562): 20 nM
IC50 (SK-OV-3): 50 nM
IC50 (NCI-H460 [14]): 70 nM

Compound: COc1ccc(/C=C\c2cc(OC)c(OC)c(OC)c2)cc1O [COMBRETASTATIN A4]
IC50 (K562): 20 nM

IC50 (K562): 10 nM
Compound: COc1cccc2c1C(=O)c1c(O)c3c(c(O)c1C2=O)C[C@@](O)(C(=O)CO)C[C@@H]3O[C@H]1C[C@H](N)[C@H](O)[C@H](C)O1 [DOXORUBICIN]
IC50 (NCI-H460 [2]): 1720 nM
IC50 (MAXF401 cell line): 10 nM
IC50 (LXFL 529): 30 nM
IC50 [3]: 70 nM
IC50 (RXF 944): 60 nM

Compound: COC(=O)Nc1nc2cc(C(=O)c3cccs3)ccc2[nH]1 [NOCODAZOLE]
IC50 (KB): 140 nM
IC50 (SF-268 [1]): 300 nM
IC50 (RKO [5]): > 10 µM
IC50 (RKO [6]): 110 nM
IC50 (LT12 tumor cell line [7]): 50 nM
IC50 (L1210 [8]): 70 nM
IC50 (L1210 [9]): 60 nM
IC50 (SK-OV-3): 170 nM
IC50 (P388/ADR): 50 nM
IC50 (NCI-H460 [14]): 150 nM
IC50 (LT12 tumor cell line [15]): 300 nM
IC50 (P388 (Mus musculus)): 70 nM
EC50 (HeLa (Homo sapiens)): 82 nM

IC50 (LT12 tumor cell line [7]): 400 nM
IC50 (L1210 [8]): > 5000 nM
IC50 (L1210 [9]): 60 nM
IC50 (P388/ADR): > 5000 nM
IC50 (LT12 tumor cell line [15]): 6 nM
IC50 (P388 (Mus musculus)): 40 nM
EC50 (HeLa (Homo sapiens)): 54 nM
Compound: CC(=O)O[C@H]1C(=O)[C@@]2(C)[C@H]([C@H](OC(=O)c3ccccc3)[C@]3(O)C[C@H](OC(=O)[C@H](O)[C@@H](NC(=O)c4ccccc4)c4ccccc4)C(C)=C1C3(C)C)[C@]1(OC(C)=O)CO[C@@H]1C[C@@H]2O [PACLITAXEL]
IC50 (KB): 10 nM
IC50 (SF-268 [1]): 10 nM
IC50 (RKO [5]): > 3 µM
IC50 (RKO [6]): 10 nM
IC50 (SK-OV-3): 10 nM
IC50 (NCI-H460 [14]): 10 nM

IC50 (K562): 1 nM
Compound: CC[C@]1(O)C[C@@H]2CN(CCc3c([nH]c4ccccc34)[C@@](C(=O)OC)(c3cc4c(cc3OC)N(C)[C@H]3[C@@](O)(C(=O)OC)[C@H](OC(C)=O)[C@]5(CC)C=CCN6CC[C@]43[C@@H]65)C2)C1 [VINBLASTINE SULFATE]

IC50 (LT12 tumor cell line [7]): 260 nM
IC50 (L1210 [8]): > 5000 nM
IC50 (L1210 [9]): 20 nM
IC50 (P388/ADR): 1100 nM
IC50 (LT12 tumor cell line [15]): 1 nM
IC50 (P388 (Mus musculus)): 10 nM
Compound: CC[C@]1(O)C[C@@H]2CN(CCc3c([nH]c4ccccc34)[C@@](C(=O)OC)(c3cc4c(cc3OC)N(C)[C@H]3[C@@](O)(C(N)=O)[C@H](O)[C@]5(CC)C=CCN6CC[C@]43[C@@H]65)C2)C1 [VINDESINE]
